Experimental data as given in ChEMBL document CHEMBL2057135, “Synthesis, antitubercular and antimicrobial evaluation of 3-(4-chlorophenyl)-4-substituted pyrazole derivatives” (2012).
In brackets after ≈: the same amount, converted by molar mass.

Columns and labels:
Assay type in all cases: functional
Pichia kudriavzevii = experiment: Antifungal activity against Candida krusei KCCM 11655 after 1 day; conditions: KCCM 11655, 24 h
Cryptococcus neoformans = experiment: Antifungal activity against Cryptococcus neoformans KCCM 50564 after 1 day; conditions: KCCM 50564, 24 h
Aspergillus niger = experiment: Antifungal activity against Aspergillus niger KCTC 1231 after 2 days; conditions: KCTC 1231, 48 h
Aspergillus flavus = experiment: Antifungal activity against Aspergillus flavus KCCM 11899 after 2 days; conditions: KCCM 11899, 48 h
Escherichia coli = experiment: Antibacterial activity against Escherichia coli ATCC 25922
Staphylococcus aureus = experiment: Antibacterial activity against Staphylococcus aureus ATCC 29213
[1] = test system: Mycobacterium tuberculosis; experiment: Antitubercular activity against Mycobacterium tuberculosis H37Rv ATCC 27294 after 7 days by BACTEC method; conditions: H37Rv ATCC 27294, 168 h
Outline: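 Screened in vitro against M. tuberculosis H37Rv in a modified BACTEC 460 radiometric system. Test compound stocks were made at 1 mg/ml in DMSO and filter-sterilised through 0.22 µm PTFE filters. MIC was read, with rifampin as the reference agent.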

| SMILES | MIC (Pichia kudriavzevii) [µg/mL] | MIC (Cryptococcus neoformans) [µg/mL] | MIC (Aspergillus niger) [µg/mL] | MIC (Aspergillus flavus) [µg/mL] | MIC (Escherichia coli) [µg/mL] | MIC (Staphylococcus aureus) [µg/mL] | MIC [1] [µg/mL] |
| --- | --- | --- | --- | --- | --- | --- | --- |
| COc1cc(C2SCC(=O)N2NC(=O)c2cc(-c3ccc(Cl)cc3)n[nH]2)ccc1O (racemic) | 12.5 (≈ 28.1 µM) | 1.6 (≈ 3.6 µM) | 1.6 (≈ 3.6 µM) | 12.5 (≈ 28.1 µM) | 0.05 (≈ 0.112 µM) | 0.15 (≈ 0.337 µM) | 0.65 (≈ 1.46 µM) |
| O=C(NN1C(=O)[C@H](Cl)[C@H]1c1ccccc1O)c1cc(-c2ccc(Cl)cc2)n[nH]1 (racemic) | 6.3 (≈ 15.1 µM) | 1.6 (≈ 3.83 µM) | 12.5 (≈ 30 µM) | 12.5 (≈ 30 µM) | 0.019 (≈ 0.0455 µM) | 0.125 (≈ 0.3 µM) | 0.35 (≈ 0.839 µM) |
| O=C(NN1C(=O)CSC1c1ccccc1O)c1cc(-c2ccc(Cl)cc2)n[nH]1 (racemic) | 12.5 (≈ 30.1 µM) | 6.3 (≈ 15.2 µM) | 6.3 (≈ 15.2 µM) | 12.5 (≈ 30.1 µM) | 0.028 (≈ 0.0675 µM) | 0.06 (≈ 0.145 µM) | 0.5 (≈ 1.21 µM) |
| O=C(NN1C(=O)[C@H](Cl)[C@H]1c1ccc(O)cc1)c1cc(-c2ccc(Cl)cc2)n[nH]1 (racemic) | 25 (≈ 59.9 µM) | 3.2 (≈ 7.67 µM) | 1.6 (≈ 3.83 µM) | 12.5 (≈ 30 µM) | 0.01 (≈ 0.024 µM) | 0.04 (≈ 0.0959 µM) | 0.6 (≈ 1.44 µM) |
| O=C(NN1C(=O)[C@H](Cl)[C@H]1c1ccccc1[N+](=O)[O-])c1cc(-c2ccc(Cl)cc2)n[nH]1 (racemic) | 12.5 (≈ 28 µM) | 50 (≈ 112 µM) | 100 (≈ 224 µM) | 50 (≈ 112 µM) | 0.5 (≈ 1.12 µM) | 6 (≈ 13.4 µM) | 1.9 (≈ 4.26 µM) |
| O=C(NN1C(=O)CSC1c1ccccc1[N+](=O)[O-])c1cc(-c2ccc(Cl)cc2)n[nH]1 (racemic) | 25 (≈ 56.3 µM) | 3.2 (≈ 7.21 µM) | 50 (≈ 113 µM) | 50 (≈ 113 µM) | 0.1 (≈ 0.225 µM) | 2 (≈ 4.51 µM) | 4 (≈ 9.01 µM) |
| O=C(NN1C(=O)[C@H](Cl)[C@H]1c1cccc([N+](=O)[O-])c1)c1cc(-c2ccc(Cl)cc2)n[nH]1 (racemic) | 100 (≈ 224 µM) | 50 (≈ 112 µM) | 12.5 (≈ 28 µM) | 50 (≈ 112 µM) | 0.33 (≈ 0.739 µM) | 1.2 (≈ 2.69 µM) | 1.99 (≈ 4.46 µM) |
| O=C(NN1C(=O)CSC1c1cccc([N+](=O)[O-])c1)c1cc(-c2ccc(Cl)cc2)n[nH]1 (racemic) | 50 (≈ 113 µM) | 100 (≈ 225 µM) | 25 (≈ 56.3 µM) | 100 (≈ 225 µM) | 0.6 (≈ 1.35 µM) | 8 (≈ 18 µM) | 2 (≈ 4.51 µM) |
| O=C(NN1C(=O)[C@H](Cl)[C@H]1c1ccccc1Cl)c1cc(-c2ccc(Cl)cc2)n[nH]1 (racemic) | 1.6 (≈ 3.67 µM) | 6.3 (≈ 14.5 µM) | 12.5 (≈ 28.7 µM) | 12.5 (≈ 28.7 µM) | 0.031 (≈ 0.0712 µM) | 0.034 (≈ 0.078 µM) | 0.55 (≈ 1.26 µM) |
| O=C(NN1C(=O)CSC1c1ccccc1Cl)c1cc(-c2ccc(Cl)cc2)n[nH]1 (racemic) | 12.5 (≈ 28.8 µM) | 1.6 (≈ 3.69 µM) | 25 (≈ 57.7 µM) | 50 (≈ 115 µM) | 0.048 (≈ 0.111 µM) | 0.02 (≈ 0.0462 µM) | 0.5 (≈ 1.15 µM) |
| O=C(NN1C(=O)[C@H](Cl)[C@H]1c1ccc(Cl)cc1)c1cc(-c2ccc(Cl)cc2)n[nH]1 (racemic) | 6.3 (≈ 14.5 µM) | 1.6 (≈ 3.67 µM) | 6.3 (≈ 14.5 µM) | 12.5 (≈ 28.7 µM) | 0.01 (≈ 0.023 µM) | 0.28 (≈ 0.643 µM) | 1 (≈ 2.3 µM) |
| O=C(NN1C(=O)CSC1c1ccc(Cl)cc1)c1cc(-c2ccc(Cl)cc2)n[nH]1 (racemic) | 25 (≈ 57.7 µM) | 12.5 (≈ 28.8 µM) | 12.5 (≈ 28.8 µM) | 6.3 (≈ 14.5 µM) | 0.022 (≈ 0.0508 µM) | 0.048 (≈ 0.111 µM) | 1.15 (≈ 2.65 µM) |
| O=C(NN1C(=O)CSC1c1ccc(O)cc1)c1cc(-c2ccc(Cl)cc2)n[nH]1 (single isomer, unassigned; (+)) | 50 (≈ 121 µM) | 1.6 (≈ 3.86 µM) | 1.6 (≈ 3.86 µM) | 12.5 (≈ 30.1 µM) | 0.017 (≈ 0.041 µM) | 0.125 (≈ 0.301 µM) | 0.39 (≈ 0.94 µM) |
| O=C(O)c1cn(C2CC2)c2cc(N3CCNCC3)c(F)cc2c1=O [CIPROFLOXACIN] |  |  |  |  |  | 0.25 (≈ 0.754 µM) |  |
| OC(Cn1cncn1)(Cn1cncn1)c1ccc(F)cc1F [FLUCONAZOLE] | 25 (≈ 81.6 µM) | 6.3 (≈ 20.6 µM) | 6.3 (≈ 20.6 µM) | 25 (≈ 81.6 µM) |  |  |  |
| Nc1nc(=O)[nH]cc1F [FLUCYTOSINE] | 6.3 (≈ 48.8 µM) | 6.3 (≈ 48.8 µM) | 6.3 (≈ 48.8 µM) | 25 (≈ 194 µM) |  |  |  |
| COc1c(N2C[C@@H]3CCCN[C@@H]3C2)c(F)cc2c(=O)c(C(=O)O)cn(C3CC3)c12 [MOXIFLOXACIN] |  |  |  |  | 0.015 (≈ 0.0374 µM) | 0.06 (≈ 0.149 µM) |  |
| CO[C@H]1/C=C/O[C@@]2(C)Oc3c(C)c(O)c4c(O)c(c(/C=N/N5CCN(C)CC5)c(O)c4c3C2=O)NC(=O)/C(C)=C\C=C\[C@H](C)[C@H](O)[C@@H](C)[C@@H](O)[C@@H](C)[C@H](OC(C)=O)[C@@H]1C [RIFAMPIN] |  |  |  |  |  |  | 0.125 (≈ 0.152 µM) |
